To fix the notation:
B1: tRNA (parent)
chain: GUUCCGUUGGCGUAAUGGUAACGCGUCUCCCUCCUAAGGAGAAGACUGCGGGUUCGAGUCCCGUACGGAACG

This sample holds only a part of the variants without activity.

The series covers variants of B1. The series is described as follows: yeast fitness relative to wild type (ratio to wild type); higher = fitter; tRNA-Arg(CCU), competitive growth, 37 C, YPD. The procedure, abridged:
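For this measurement, the tRNA-Arg(CCU) gene was varied by chemical synthesis at a 3% per-site mutation rate across 69 sites, and each variant was placed at the native genomic locus in Saccharomyces cerevisiae. The pooled strains went through a 24-hour competition in YPD at 37°C in six parallel replicates, with amplicons from start and end populations read by 100-nucleotide paired-end sequencing. Darwinian fitness relative to wild type followed from the change in each genotype's frequency. Genotypes needed ≥ 100 starting reads, and estimates < 0.5 were set to 0.5.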
In the case of GUUCCGUUGGCGUAAUGGUAACGCGUCUCCCUCCUAAGGAGAAGUCUGCGAGUUCGAGUCCCGUACGGAACG, the yeast fitness stood at 0.919. In the case of GUUCCGUUGGCGUAAUGGUAACGCGUCUCCCUCCUAAGGAGAAGUCUACGGGUUAGAGUCCCGUCCGGAACG, the yeast fitness was at most 0.5. Take GUUCCGUUGGCGUAAUGGUAACGCGUCUCCCUCCUAAGGAGAAGUCUACGGGUUCAAGUCCCGUACGGAACG: the yeast fitness is 0.975.

Turning to GUUCCGUUGGCGUAAUGGUAACGCGUCUCCCUCCUAAGGAGAAGGCUGCGGGUUCGAGUCCUGUACGGAACG, the yeast fitness came to 0.968.

In the case of GUUCCGUUGGCGUAAUGGUAACGCGUCUCCCUCCUAAGGAGAAGGCUGCGGGUUCGAGUACCGUACGGAACG, the yeast fitness came out at 0.632. Under GUUCCGUUGGCGUAAUGGUAACGCGUCUCCCUCCUAAGGAGAAGUCUGCGGGUUCGAGUCGCGUCCGGAACG stands at most 0.5. In the case of GUUCCGUUGGCGUAAUGGUAACGCGUCUCCCUCCUAAGGAGAAGUCUGCGGGUUCGAGUCCCGUACGGAACG, the yeast fitness is 0.99. Turning to GUUCCGUUGGCGUAAUGGUAACGCGUCUCCCUCCUAAGGAGAAGGCUGCGGGUUCGAGUCCUGUAAGGAACG, the yeast fitness was at most 0.5.

For the variant GUUCCGUUGGCGUAAUGGUAACGCGUCUCCCUCCUAAGGAGAAGGCUGCGGGUUCGAAUCCCGUACGGUACG, the yeast fitness turned out to be 0.738. As for GUUCCGUUGGCGUAAUGGUAACGCGUCUCCCUCCUAAGGAGAAGGUUGCCGGUUCGAGUCCCGUACGGAACG, the yeast fitness is at most 0.5.

As to GUUCCGUUGGCGUAAUGGUAACGCGUCUCCCUCCUAAGGAGAAGUCUGGGGGUUGGAGUCCCGUACCGAACG, the yeast fitness came out at 0.532. Next, GUUCCGUUGGCGUAAUGGUAACGCGUCUCCCUCCUAAGGAGAAGUCUGCGGGUUCGAAUCCCGUACGGAACG: 0.907; GUUCCGUUGGCGUAAUGGUAACGCGUCUCCCUCCUAAGGAGAAGUCUACGGGUUAGAGUCCCGUACGGAACG: 0.543; GUUCCGUUGGCGUAAUGGUAACGCGUCUCCCUCCUAAGGAGAAGUCUGGGGGUUCGAGUCCCGUUCGGAACG: 0.599.

Consider GUUCCGUUGGCGUAAUGGUAACGCGUCUCCCUCCUAAGGAGAAGGCUGCGGGUUCGAGUACAGUACGGAACG, for which the yeast fitness amounted to 0.57.

Regarding GUUCCGUUGGCGUAAUGGUAACGCGUCUCCCUCCUAAGGAGAAGGAUGCGGGUUCGAGUCCCGUACGGAACG, the yeast fitness is 0.916.

For the variant GUUCCGUUGGCGUAAUGGUAACGCGUCUCCCUCCUAAGGAGAAGGUUGCGGGUUCGAGUCCCGUACGGAACG, the yeast fitness came to 0.991. In the case of GUUCCGUUGGCGUAAUGGUAACGCGUCUCCCUCCUAAGGAGAAGGCUGCGGGUUCGAGUCACGUACGGAACG, the yeast fitness came to 0.635. Consider GUUCCGUUGGCGUAAUGGUAACGCGUCUCCCUCCUAAGGAGAAGGCUGCGGGUUCGAGUCCCGUAUGGCACG, for which the yeast fitness is 0.598. On to GUUCCGUUGGCGUAAUGGUAACGCGUCUCCCUCCUAAGGAGAAGUCUGCGGGUUCGAGUCCGGUAGGGAACG, for which the yeast fitness was at most 0.5. Consider GUUCCGUUGGCGUAAUGGUAACGCGUCUCCCUCCUAAGGAGAAGUCUGUGGGUUCGAGUCCCGUACGGAACG, for which the yeast fitness came to 1.07.

For GUUCCGUUGGCGUAAUGGUAACGCGUCUCCCUCCUAAGGAGAAGGCUGCGGGUUUGAGUCCCGUACGGAACG, the yeast fitness stood at 0.704. Under GUUCCGUUGGCGUAAUGGUAACGCGUCUCCCUCCUAAGGAGAAGGCUGCGGGUUGGAGUCCCGUACGGAACG stands 0.562; under GUUCCGUUGGCGUAAUGGUAACGCGUCUCCCUCCUAAGGAGAAGUGUGCGGGUUCGAGUCCCGUACGGAUCG, at most 0.5. In the case of GUUCCGUUGGCGUAAUGGUAACGCGUCUCCCUCCUAAGGAGAAGGCUGCGGGUUCGAGUCCCAUACGGAACG, the yeast fitness was 0.747. Regarding GUUCCGUUGGCGUAAUGGUAACGCGUCUCCCUCCUAAGGAGAAGGCUGCGGGUUCGAGUCCCUUACGGAACG, the yeast fitness came to 0.732. For the variant GUUCCGUUGGCGUAAUGGUAACGCGUCUCCCUCCUAAGGAGAAGUGUGCGGGUUCGAGUCCCGUACGGAACG, the yeast fitness turned out to be 0.739. Next, GUUCCGUUGGCGUAAUGGUAACGCGUCUCCCUCCUAAGGAGAAGUCUGAGGCUUCAAGUCCCGUACGGAACG: at most 0.5; GUUCCGUUGGCGUAAUGGUAACGCGUCUCCCUCCUAAGGAGAAGUCUGCGGGUUCGAGUUCCGUACGGAACG: 0.737; GUUCCGUUGGCGUAAUGGUAACGCGUCUCCCUCCUAAGGAGAAGUCUACGGGUUCGAGUCCCGUACGGAACG: 0.824. Take GUUCCGUUGGCGUAAUGGUAACGCGUCUCCCUCCUAAGGAGAAGUCUGUGGGUUCGAGUCCCGUUCGGAACG: the yeast fitness stood at 0.755. In the case of GUUCCGUUGGCGUAAUGGUAACGCGUCUCCCUCCUAAGGAGAAGGCUGCGGGUGCGAGUCCCGUACGGAACG, the yeast fitness was 0.563. Consider GUUCCGUUGGCGUAAUGGUAACGCGUCUCCCUCCUAAGGAGAAGUCUGCCGGUUCGAGUCCCGUACGGAACG, for which the yeast fitness is 0.728.

Regarding GUUCCGUUGGCGUAAUGGUAACGCGUCUCCCUCCUAAGGAGAAGGCUGCGGGUUCGACUCCCGUACUCAACG, the yeast fitness is at most 0.5. Next, GUUCCGUUGGCGUAAUGGUAACGCGUCUCCCUCCUAAGGAGAAGUCUGCGGGUUCGAGUCGCGUACGGAACG: 0.569.

For GUUCCGUUGGCGUAAUGGUAACGCGUCUCCCUCCUAAGGAGAAGUCUGCGGGUUCGAGUCCCGUACGGAUCG, the yeast fitness amounted to 0.925.

Regarding GUUCCGUUGGCGUAAUGGUAACGCGUCUCCCUCCUAAGGAGAAGUCUGCGGGUUCGAGUCCCGUACGGAGCG, the yeast fitness worked out at 1.09. Under GUUCCGUUGGCGUAAUGGUAACGCGUCUCCCUCCUAAGGAGAAGGCUGCGGGUUCGAGUCCCGUACGAAACG stands 0.973.

The record behind these values is the RNAGym collection of RNA variant scans (doi:10.1126/science.aae0568).
